Data as given in ChEMBL document CHEMBL4028870, “Controlling Plasma Stability of Hydroxamic Acids: A MedChem Toolbox” (J Med Chem, 2017).

Columns and labels:
Type in all cases: ADME, cell-free
[1] = tested on: Plasma; test: Half life in rat plasma at 10 uM up to 360 mins in presence of 3-cyclohexylpropanehydroxamic acid by LC-MS/MS analysis; settings: 6 h
[2] = tested on: Plasma; test: Half life in rat plasma at 10 uM up to 360 mins in presence of 4-cyclohexylbutanehydroxamic acid by LC-MS/MS analysis; settings: 6 h
[3] = Half life in rat plasma at 10 uM up to 360 mins in presence of N-hydroxy-N'-phenylsuccinamide by LC-MS/MS analysis; settings: with N-hydroxy-N'-phenylsuccinamide (concentration not stated)
[4] = tested on: Plasma; test: Stability in rat plasma at 10 uM up to 360 mins in presence of EDTA by LC-MS/MS analysis; settings: 6 h
Summary of the method: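 Rat plasma incubated in duplicate at 37 °C with 10 µM test compound (1% methanol), plus either 1 mM DTNB (11) or 0.5 mM EDTA (12). Duplicate controls used methanol in place of the inhibitor. Samples taken from 0 to 360 min and quenched with 9 volumes of cold methanol containing internal standard. Remaining compound measured by LC-MS/MS relative to T0.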

With `O=C(CCCc1ccccc1)NO` [PHENYLBUTYRYLHYDROXAMIC ACID] the t1/2 [1] was 22.6 h, the t1/2 [2] was 30.9 h and the half-life at 10 µM [3] was 20 h. For the same molecule, the Stability [4] was “Unstable”.
